pIC50: −log10 of the molar value. Active and inactive are the calls of the source. No cut-off for these calls is given here.
Tests used:
[1] = biological target: Discoidin domain-containing receptor 2 (Homo sapiens, UniProt Q16832); assay: Inhibition of recombinant human GST-tagged DDR2 expressed in Baculovirus expression system
Outline: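 IC50 values were determined with the Invitrogen SelectScreen biochemical kinase assay.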

[2] = biological target: T1, Bcr/Abl fusion protein (Homo sapiens) (UniProt P00519+P11274); assay: Inhibition of BCR/ABL autophosphorylation at Y245 site in human K562 cells at 300 nM after 1 hr by immunoblotting method; format: cell-based
T1 sequence (P00519 whole entry, looked up, the tested form may be a part): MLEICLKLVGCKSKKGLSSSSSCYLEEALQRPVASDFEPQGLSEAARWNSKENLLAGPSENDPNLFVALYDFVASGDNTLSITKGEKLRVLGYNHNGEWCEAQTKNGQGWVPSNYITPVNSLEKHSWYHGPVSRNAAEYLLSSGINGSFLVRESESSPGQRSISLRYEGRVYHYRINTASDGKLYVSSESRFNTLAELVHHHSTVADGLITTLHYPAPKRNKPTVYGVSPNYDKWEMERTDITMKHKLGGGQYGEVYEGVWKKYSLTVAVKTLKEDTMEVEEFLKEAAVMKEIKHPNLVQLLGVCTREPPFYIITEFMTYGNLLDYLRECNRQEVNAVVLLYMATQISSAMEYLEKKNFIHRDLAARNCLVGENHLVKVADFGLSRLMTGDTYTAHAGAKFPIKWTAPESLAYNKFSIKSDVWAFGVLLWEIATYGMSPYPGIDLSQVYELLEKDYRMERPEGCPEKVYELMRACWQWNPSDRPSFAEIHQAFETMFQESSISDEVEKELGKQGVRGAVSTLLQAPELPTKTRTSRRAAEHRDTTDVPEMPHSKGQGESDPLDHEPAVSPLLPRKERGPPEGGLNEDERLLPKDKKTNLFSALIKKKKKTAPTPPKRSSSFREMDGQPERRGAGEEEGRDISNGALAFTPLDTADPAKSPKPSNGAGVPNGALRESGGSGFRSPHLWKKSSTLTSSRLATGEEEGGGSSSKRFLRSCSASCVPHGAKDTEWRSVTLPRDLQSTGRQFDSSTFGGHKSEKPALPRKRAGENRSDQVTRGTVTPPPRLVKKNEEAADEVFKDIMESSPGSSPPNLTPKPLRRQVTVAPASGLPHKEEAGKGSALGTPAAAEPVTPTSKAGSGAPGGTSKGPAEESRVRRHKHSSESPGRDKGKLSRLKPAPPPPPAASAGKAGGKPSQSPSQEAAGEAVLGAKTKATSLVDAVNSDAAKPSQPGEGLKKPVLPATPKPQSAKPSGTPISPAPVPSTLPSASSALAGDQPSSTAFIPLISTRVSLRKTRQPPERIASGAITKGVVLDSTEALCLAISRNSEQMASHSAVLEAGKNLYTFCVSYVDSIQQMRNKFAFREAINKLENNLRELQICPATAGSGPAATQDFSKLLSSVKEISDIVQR
T1 sequence (P11274 whole entry, looked up, the tested form may be a part): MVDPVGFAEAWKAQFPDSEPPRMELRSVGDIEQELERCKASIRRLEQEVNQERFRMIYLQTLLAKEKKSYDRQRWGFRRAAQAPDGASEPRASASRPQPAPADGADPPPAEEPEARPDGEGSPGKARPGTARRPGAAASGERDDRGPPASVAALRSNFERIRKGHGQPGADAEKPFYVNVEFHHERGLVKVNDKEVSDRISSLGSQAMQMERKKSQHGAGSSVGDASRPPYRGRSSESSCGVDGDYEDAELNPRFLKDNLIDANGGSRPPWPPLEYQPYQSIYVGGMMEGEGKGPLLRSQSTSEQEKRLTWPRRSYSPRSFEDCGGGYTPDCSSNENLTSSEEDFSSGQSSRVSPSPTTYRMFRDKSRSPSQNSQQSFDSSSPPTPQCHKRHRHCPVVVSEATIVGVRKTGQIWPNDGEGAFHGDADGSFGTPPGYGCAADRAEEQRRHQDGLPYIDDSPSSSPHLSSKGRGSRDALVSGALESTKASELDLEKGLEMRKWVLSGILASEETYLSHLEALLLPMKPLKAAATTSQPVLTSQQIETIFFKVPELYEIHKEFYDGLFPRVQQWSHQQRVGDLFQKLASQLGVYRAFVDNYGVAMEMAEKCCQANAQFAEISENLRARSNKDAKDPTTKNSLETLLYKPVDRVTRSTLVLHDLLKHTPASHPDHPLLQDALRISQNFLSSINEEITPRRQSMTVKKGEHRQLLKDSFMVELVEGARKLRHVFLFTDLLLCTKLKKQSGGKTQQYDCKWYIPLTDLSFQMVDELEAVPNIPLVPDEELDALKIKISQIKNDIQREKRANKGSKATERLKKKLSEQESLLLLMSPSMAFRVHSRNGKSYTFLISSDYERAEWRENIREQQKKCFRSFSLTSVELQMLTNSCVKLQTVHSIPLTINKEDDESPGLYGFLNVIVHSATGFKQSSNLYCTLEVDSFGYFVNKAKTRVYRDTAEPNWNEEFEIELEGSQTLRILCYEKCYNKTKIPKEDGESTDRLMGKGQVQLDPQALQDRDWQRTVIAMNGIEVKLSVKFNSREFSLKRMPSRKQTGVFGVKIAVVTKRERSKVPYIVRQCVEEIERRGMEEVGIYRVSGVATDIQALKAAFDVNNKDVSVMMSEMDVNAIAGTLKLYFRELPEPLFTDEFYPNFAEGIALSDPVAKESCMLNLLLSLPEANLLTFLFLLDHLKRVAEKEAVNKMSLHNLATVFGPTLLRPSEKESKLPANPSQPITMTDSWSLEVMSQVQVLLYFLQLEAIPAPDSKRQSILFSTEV
Outline: (§1)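 KU812, K562 and MEG-01 cells were exposed to compound at the indicated concentrations for 1 h. Whole-cell lysates were then analysed by Western blot for phosphorylated signaling proteins.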

[3] = biological target: T1, Bcr/Abl fusion protein (Homo sapiens); assay: Inhibition of BCR/ABL in human MEG01 cells assessed as downregulation of ERK phosphorylation at Thr202/Tyr204 site after 1 hr by immunoblotting method; format: cell-based; conditions: MEG-01; outline: as §1
K562 = assay: Antitumor activity against human K562 cells xenografted in nu/nu mouse assessed as reduction in tumor growth administered through oral gavage after 16 days of continuous administration; format: functional
Outline: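 Female nu/nu mice bore established K562 xenografts and received daily oral dosing at 25.0 or 50.0 mg/kg/d, or vehicle, starting when tumors reached 200 to 400 mm3, for 16 days. Groups had 5 animals; data are mean ± SEM. Tumor size and body weight were normalized to initial values, and final tumor weight was recorded. Tumor tissue was stained with HE, Ki-67 and TUNEL.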

[4] = system: Mast/stem cell growth factor receptor Kit (Homo sapiens), P10721 [L576P]; assay: Inhibition of partial length human KIT L576P mutant expressed in bacterial expression system assessed as residual activity at 1 uM relative to control
Sequence of Mast/stem cell growth factor receptor Kit (Homo sapiens), P10721 [L576P] (P10721 whole entry L576P): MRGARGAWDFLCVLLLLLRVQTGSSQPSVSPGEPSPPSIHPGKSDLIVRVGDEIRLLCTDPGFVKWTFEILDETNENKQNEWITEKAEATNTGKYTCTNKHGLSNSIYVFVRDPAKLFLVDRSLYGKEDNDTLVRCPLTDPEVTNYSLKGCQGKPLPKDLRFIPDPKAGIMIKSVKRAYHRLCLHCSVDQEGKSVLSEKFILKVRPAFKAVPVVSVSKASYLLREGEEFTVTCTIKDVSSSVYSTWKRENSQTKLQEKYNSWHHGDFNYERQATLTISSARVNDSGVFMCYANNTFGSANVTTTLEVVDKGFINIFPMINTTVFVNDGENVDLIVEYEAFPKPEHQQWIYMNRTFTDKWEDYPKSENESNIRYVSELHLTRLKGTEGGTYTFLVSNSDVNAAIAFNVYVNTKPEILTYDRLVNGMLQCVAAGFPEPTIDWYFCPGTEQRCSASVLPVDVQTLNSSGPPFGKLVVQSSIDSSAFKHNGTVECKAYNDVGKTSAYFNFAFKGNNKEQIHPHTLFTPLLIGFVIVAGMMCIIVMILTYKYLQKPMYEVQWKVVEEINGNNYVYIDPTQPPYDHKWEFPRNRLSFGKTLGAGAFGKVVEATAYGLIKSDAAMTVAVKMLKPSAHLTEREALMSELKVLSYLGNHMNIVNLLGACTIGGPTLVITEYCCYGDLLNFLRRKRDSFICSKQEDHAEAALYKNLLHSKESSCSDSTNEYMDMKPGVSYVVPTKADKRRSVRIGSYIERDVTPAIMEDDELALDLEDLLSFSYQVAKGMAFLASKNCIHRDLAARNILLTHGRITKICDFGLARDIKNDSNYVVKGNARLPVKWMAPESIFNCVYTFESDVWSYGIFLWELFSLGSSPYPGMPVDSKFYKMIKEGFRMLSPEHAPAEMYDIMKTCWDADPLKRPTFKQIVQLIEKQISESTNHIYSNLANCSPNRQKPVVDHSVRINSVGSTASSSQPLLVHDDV

Sequence of Discoidin domain-containing receptor 2 (Q16832 whole entry, the tested form may be a part): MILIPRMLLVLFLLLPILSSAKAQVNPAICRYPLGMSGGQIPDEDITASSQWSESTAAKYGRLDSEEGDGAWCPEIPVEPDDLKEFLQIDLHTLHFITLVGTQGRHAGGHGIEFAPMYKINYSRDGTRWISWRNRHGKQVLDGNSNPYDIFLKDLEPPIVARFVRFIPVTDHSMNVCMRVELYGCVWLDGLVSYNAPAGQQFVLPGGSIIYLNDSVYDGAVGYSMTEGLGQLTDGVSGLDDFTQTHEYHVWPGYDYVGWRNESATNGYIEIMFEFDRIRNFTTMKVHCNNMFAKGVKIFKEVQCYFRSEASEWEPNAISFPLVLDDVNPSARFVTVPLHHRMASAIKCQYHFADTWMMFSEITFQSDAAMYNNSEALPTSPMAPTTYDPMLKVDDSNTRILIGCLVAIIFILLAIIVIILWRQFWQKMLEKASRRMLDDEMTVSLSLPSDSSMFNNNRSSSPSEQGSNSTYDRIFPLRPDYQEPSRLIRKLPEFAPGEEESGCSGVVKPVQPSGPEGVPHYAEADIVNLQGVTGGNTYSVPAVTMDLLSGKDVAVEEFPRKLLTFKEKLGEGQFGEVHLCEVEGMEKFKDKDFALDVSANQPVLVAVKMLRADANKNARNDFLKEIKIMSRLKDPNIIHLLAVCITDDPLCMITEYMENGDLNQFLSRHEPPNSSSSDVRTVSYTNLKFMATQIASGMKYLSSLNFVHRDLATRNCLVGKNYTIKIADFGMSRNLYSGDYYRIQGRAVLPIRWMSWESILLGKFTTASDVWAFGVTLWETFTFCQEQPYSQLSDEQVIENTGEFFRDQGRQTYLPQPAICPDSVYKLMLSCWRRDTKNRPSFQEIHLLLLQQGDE

CNc1nc(Nc2ccc(C)c(N)c2)ncc1C(=O)Nc1cc(NC(=O)c2cccc(C(F)(F)F)c2)ccc1C
pIC50 [1]: 6.34 | inhibition [2]: Active | inhibition [3]: Dose-dependent effect | TGI (K562): Dose-dependent effect | Activity [4]: 0.8%

Reference: ChEMBL document CHEMBL3779840, “Discovery of 2-((3-Amino-4-methylphenyl)amino)-N-(2-methyl-5-(3-(trifluoromethyl)benzamido)phenyl)-4-(methylamino)pyrimidine-5-carboxamide (CHMFL-ABL-053) as a Potent, Selective, and Orally Available BCR-ABL/SRC/p38 Kinase Inhibitor for Chronic Myeloid Leukemia” (J Med Chem, 2016)
